Assay outcomes: PubChem, several laboratories
MT stabilizer – microtubule stabilizers in HeLa cells; HeLa tubulin immunostaining HCS, 24 h; share of cells brighter than vehicle mean+2SD; % tubulin-high responders, % at 10 µM; 200,000 tested, 0.83% active;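 active = plate Z-score above 3 for both tubulin-high and condensed-nucleus cell shares, with cell loss under 80%, at 10 µM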;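 note: anti alpha tubulin signal scored within the nucleus-defined area of each cell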
NPY-Y2 antag – blocks the human neuropeptide Y Y2 receptor. P49146. NPY-Y2 expressing cells, antagonist mode. inhibition, % at 2.7 µM. 140,000 tested, 0.99% active; in the data active = inhibition above about 17%
Target sequence (P49146 whole entry, looked up): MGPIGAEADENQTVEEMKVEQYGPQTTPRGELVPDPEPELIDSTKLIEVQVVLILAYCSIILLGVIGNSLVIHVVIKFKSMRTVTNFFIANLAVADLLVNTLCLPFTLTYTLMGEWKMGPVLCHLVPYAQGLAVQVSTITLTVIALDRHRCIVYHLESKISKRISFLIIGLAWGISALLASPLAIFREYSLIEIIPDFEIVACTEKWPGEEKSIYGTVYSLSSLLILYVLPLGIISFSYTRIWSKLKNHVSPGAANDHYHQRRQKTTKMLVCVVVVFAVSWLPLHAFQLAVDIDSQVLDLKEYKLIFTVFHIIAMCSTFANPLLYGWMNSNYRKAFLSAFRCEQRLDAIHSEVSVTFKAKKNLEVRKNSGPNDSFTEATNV
NPY Y1 blocker – NPY-Y1 (human) receptor antagonism; HEK293-CNG Y1 cells, membrane potential fluorescence; NPY at EC95, then isoproterenol; 200,000 tested, 1% active; P25929; AID 1040; inhibition, % at 3.6 µM;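 active = inhibition above the campaign mean inhibition of all tested compounds plus 3 SD, cut at about 20% in these data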
Target sequence (P25929 whole entry, looked up): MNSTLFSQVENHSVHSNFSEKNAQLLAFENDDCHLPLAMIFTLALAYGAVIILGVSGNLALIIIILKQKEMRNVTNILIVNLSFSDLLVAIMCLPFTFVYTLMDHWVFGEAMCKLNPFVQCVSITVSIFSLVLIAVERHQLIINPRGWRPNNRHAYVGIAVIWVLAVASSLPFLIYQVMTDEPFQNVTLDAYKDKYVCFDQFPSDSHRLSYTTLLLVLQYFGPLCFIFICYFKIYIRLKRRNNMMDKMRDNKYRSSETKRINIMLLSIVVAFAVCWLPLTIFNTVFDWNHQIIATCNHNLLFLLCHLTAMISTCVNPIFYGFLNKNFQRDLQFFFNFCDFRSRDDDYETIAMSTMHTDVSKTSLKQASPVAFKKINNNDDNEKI
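material = HEK293 cells with Y1 receptor plus CNG channel | also added = NPY 25 nM then isoproterenol 1 µM plus Ro 20-1724 25 µM | schedule = dye 3 h, compound 60 min room temperature, stimulation 45 min | measured by = membrane potential fluorescence | benchmarks = high control isoproterenol alone, low control NPY with isoproterenol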
NPY1 pot ag – potentiators or agonists of human neuropeptide Y receptor Y1 | 220,000 tested, 0.37% active | P25929 | activation, % at 3.6 µM | NPY-Y1 expressing cells, potentiator/agonist activation | AID 1304; in the data active = activation above about 33%, passing the limit was not always enough;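 note: cells stimulated with NPY at EC10 then isoproterenol at EC100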
NPY2 pot ag – human NPY-Y2 potentiation or agonism, primary screen. activation, % at 3.6 µM. cells expressing NPY-Y2, potentiator/agonist read-out. P49146. 220,000 tested, 0.45% active; in the data active = activation above about 27%;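 note: cells stimulated with NPY near EC25 plus isoproterenol at EC100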
bCat nuc transl – modulators of beta-catenin nuclear translocation. 190,000 tested, 0.3% active. HeLa beta-catenin nuclear translocation, immunofluorescence imaging. nuclear translocation activity, % at 5 µM. AID 1665;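 active = nuclear translocation activity above 50% at 5 µM, with a well cell count of 50 or more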;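 note: per-cell ratio of nuclear to cytoplasmic median beta-catenin stain intensity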
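Test system: human HeLa cell line; Doses: 5 µM primary, 0.02–20 µM confirmation; Incubation: 24 h compound exposure, 37°C; Detection: beta-catenin immunofluorescence imaging with DAPI; Read-out: beta-catenin nuclear/cytoplasmic ratio, % activation.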
NPY-Y2 pot conf – human NPY-Y2 potentiation or agonism, confirmation. shares compounds with NPY2 pot ag. cell-based NPY-Y2 potentiator/agonist assay. activation, % at 3.6 µM. AID 1539. 450 tested, 20% active; in the data active = activation above about 33%
NPY-Y1 counter – potentiates or activates NPY-Y1, counter-screen for NPY-Y2 hits. 450 tested, 20% active. shares compounds with NPY2 pot ag. AID 1651. activation, % at 3.6 µM. Y1 HEK293-CNG cells, membrane potential fluorescence; in the data active = activation above about 45%;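 note: cells stimulated with submaximal NPY then isoproterenol with phosphodiesterase inhibitor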
NPY-Y1 ag 2 – human NPY-Y1 agonism as NPY-Y2 potentiator counter-screen; shares compounds with NPY2 pot ag; HEK293 Y1-CNGC, membrane potential fluorescence; activation, % at 3.6 µM; 450 tested, 37% active;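 active = activation above the mean of DMSO-only control wells plus 3 SD, cut at about 18% in these data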;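 note: cells stimulated with 1 µM isoproterenol plus the PDE inhibitor Ro 20-1724; Y1 agonists lower the membrane potential dye signal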
CNGC inh – cyclic nucleotide gated channel inhibition as counter-screen; inhibition, % at 3.6 µM; 450 tested, 32% active; shares compounds with NPY2 pot ag; HEK293-CNG parental, isoproterenol cAMP, membrane potential fluorescence;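 active = inhibition above the control-well mean plus 3 SD of those wells, cut at about 22% in these data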
NPY-Y2 ag 2 – NPY-Y2 agonism, counter-screen for Y2 potentiators | shares compounds with NPY2 pot ag | HEK293 Y2/CNGC cells, membrane potential fluorescence, agonist mode | activation, % at 3.6 µM | 450 tested, 56% active;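 active = activation above the mean of solvent-only control wells plus 3 SD, cut at about 10% in these data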;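 note: cells stimulated by isoproterenol with no NPY added so direct agonism is tested; agonism lowers probe fluorescence through less cAMP and CNG channel opening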
Large screens that a line does not name were inactive (follow-up assays come after a bar, where shown). Hits are enriched below; roughly 2.6% of the tested compounds scored in any of these assays.

COCCc1ccc(OCC(O)CNC(C)C)cc1 (centres undefined)	NPY2 pot ag 65 | NPY-Y2 pot conf 38 | NPY-Y1 counter inactive | NPY-Y1 ag 2 34 | CNGC inh inactive | NPY-Y2 ag 2 28
COc1cccc(N2CCN(c3ncnc4c3[nH]c3ccc(F)cc34)CC2C)c1 (centres undefined)	MT stabilizer 26, NPY Y1 blocker 57, NPY2 pot ag 39 | NPY-Y2 pot conf inactive | NPY-Y1 counter inactive | NPY-Y1 ag 2 inactive | CNGC inh inactive | NPY-Y2 ag 2 inactive
COC(=O)CCCCCCCCC(=O)Nc1nc2ccccc2s1	none
Cc1[nH]c2ccccc2c1/C=N/NC(=O)c1cccc(S(=O)(=O)Nc2cccc(C(F)(F)F)c2)c1	NPY2 pot ag 42 (no result: NPY-Y2 antag) | NPY-Y2 pot conf 41 | NPY-Y1 counter 60 | NPY-Y1 ag 2 46 | CNGC inh 35 | NPY-Y2 ag 2 40
CCc1ccc(N(CC(=O)Nc2nc3ccc(C)cc3s2)S(=O)(=O)c2c(C)noc2C)cc1	NPY2 pot ag 31 (no result: bCat nuc transl) | NPY-Y2 pot conf inactive | NPY-Y1 counter inactive | NPY-Y1 ag 2 45 | CNGC inh 33 | NPY-Y2 ag 2 49
Cc1ccccc1Nc1c(-c2ccncc2)nc2ccc(Br)cn12	NPY2 pot ag 47 | NPY-Y2 pot conf 71 | NPY-Y1 counter 76 | NPY-Y1 ag 2 58 | CNGC inh 53 | NPY-Y2 ag 2 70
COC(=O)C1=C(N)Oc2cc(C)n(CC3CCCO3)c(=O)c2C1c1ccccc1OC (centres undefined)	none
COc1ccccc1-c1cc(C(F)(F)F)nc(S(C)(=O)=O)n1	none (no result: bCat nuc transl)
CCN(CC)S(=O)(=O)c1ccc2[nH]cc(C(=O)NCCC3=CCCCC3)c(=O)c2c1	MT stabilizer 33, NPY2 pot ag 34 | NPY-Y2 pot conf inactive | NPY-Y1 counter inactive | NPY-Y1 ag 2 inactive | CNGC inh inactive | NPY-Y2 ag 2 23
COc1ccc(C[C@H]2CN3C(=NC[C@@H]3Cc3ccccc3)N2CCNC(=O)c2ccc(C)c(Br)c2)cc1	none (no result: NPY-Y2 antag)
CC(C)NC[C@@H](O)c1ccc(O)c(O)c1	NPY2 pot ag 52 | NPY-Y2 pot conf 54 | NPY-Y1 counter 51 | NPY-Y1 ag 2 73 | CNGC inh 57 | NPY-Y2 ag 2 54
COc1ccc(-n2c(C)cc(C(=O)COC(=O)Cn3cnc4ccccc43)c2C)cc1	NPY2 pot ag 38 | NPY-Y2 pot conf inactive | NPY-Y1 counter inactive | NPY-Y1 ag 2 inactive | CNGC inh inactive | NPY-Y2 ag 2 inactive
CCn1c2ccccc2c2cc(NC(=O)CSc3nnc(-c4ccccc4OC)n3N)ccc21	NPY2 pot ag 43 | NPY-Y2 pot conf inactive | NPY-Y1 counter inactive | NPY-Y1 ag 2 19 | CNGC inh inactive | NPY-Y2 ag 2 16
Cc1ccccc1OCCNC(=O)CSc1ccc(C(F)(F)F)cc1[N+](=O)[O-]	none
CCC(C)(C)c1ccc(OCCCC[n+]2ccccc2)c(C(C)(C)CC)c1	none (no result: NPY-Y2 antag, bCat nuc transl)
CN(CCO)c1nc(N)c2c(N)nc3c(c2c1C#N)CC(=O)N3Cc1cccs1	NPY2 pot ag 40 (no result: NPY-Y2 antag) | NPY-Y2 pot conf inactive | NPY-Y1 counter inactive | NPY-Y1 ag 2 inactive | CNGC inh inactive | NPY-Y2 ag 2 inactive
C=CCOc1ccc(/C(O)=C2/C(=O)C(=O)N(CCCn3ccnc3)C2c2ccco2)cc1 (centres undefined)	none (no result: NPY-Y2 antag)
Cc1cc(/C=N/NC(=O)Cn2c3ccccc3c(=O)c3ccccc32)c(C)n1-c1ccc(Cl)cc1	NPY2 pot ag 31 | NPY-Y2 pot conf inactive | NPY-Y1 counter inactive | NPY-Y1 ag 2 inactive | CNGC inh inactive | NPY-Y2 ag 2 20
O=C(c1ccco1)N1CCN(C(=O)c2sccc2-c2ccccc2)CC1	NPY2 pot ag 27 | NPY-Y2 pot conf inactive | NPY-Y1 counter inactive | NPY-Y1 ag 2 inactive | CNGC inh inactive | NPY-Y2 ag 2 inactive
COc1ccc(C)cc1NC(=O)c1ccccc1NS(=O)(=O)c1ccc(Cl)s1	NPY2 pot ag 58 (no result: NPY-Y2 antag) | NPY-Y2 pot conf inactive | NPY-Y1 counter inactive | NPY-Y1 ag 2 inactive | CNGC inh inactive | NPY-Y2 ag 2 inactive
Cc1cccc(C)c1Nc1c(-c2ccc(N3CCOCC3)cc2)nc2ncccn12	NPY2 pot ag 43 | NPY-Y2 pot conf 91 | NPY-Y1 counter 111 | NPY-Y1 ag 2 96 | CNGC inh 83 | NPY-Y2 ag 2 97
COC(=O)c1ccsc1NC(=O)C1=COCCO1	NPY2 pot ag 51 | NPY-Y2 pot conf inactive | NPY-Y1 counter inactive | NPY-Y1 ag 2 inactive | CNGC inh inactive | NPY-Y2 ag 2 inactive
CCC(=O)Nc1ccc(NC(=O)CSc2nc3cc4c(cc3cc2C)CCC4)cc1	none
O=C(Nc1ccccc1C(=O)N1CCCC1)c1ccc(Cl)c([N+](=O)[O-])c1	NPY2 pot ag 28 (no result: NPY-Y2 antag) | NPY-Y2 pot conf inactive | NPY-Y1 counter inactive | NPY-Y1 ag 2 inactive | CNGC inh inactive | NPY-Y2 ag 2 10
Cc1n[nH]c(C)c1N=Nc1ccc(Br)cc1	NPY2 pot ag 31 (no result: NPY-Y2 antag) | NPY-Y2 pot conf inactive | NPY-Y1 counter inactive | NPY-Y1 ag 2 inactive | CNGC inh inactive | NPY-Y2 ag 2 inactive
COCCNC(=S)N(CCc1c(C)[nH]c2ccc(Cl)cc12)Cc1cccs1	none (no result: NPY-Y2 antag)
NNC(=O)c1ccc(NS(=O)(=O)c2ccc(Br)cc2)cc1	none (no result: MT stabilizer, NPY-Y2 antag, NPY Y1 blocker)
COC(=O)C(Cc1csc2ccc(Cl)cc12)NC(=O)c1ccc(Cl)cc1 (centres undefined)	none (no result: MT stabilizer, NPY-Y2 antag, NPY Y1 blocker)
CCCC(=O)NCCc1nc2cc([N+](=O)[O-])ccc2n1C	none
Cc1ccc(C(=O)Nc2cccc(C(=O)NCc3ccco3)c2)cc1	none (no result: bCat nuc transl)
CCC/C(O)=C1\C(=O)CC(C)(C)CC1=Nc1ccccc1O	none (no result: NPY-Y2 antag)
Cc1cc(C2(c3ccc(O)c(C)c3)C(=O)Nc3ccccc32)ccc1O	none
O=C(c1ccc2c(c1)OCCO2)C1CCN(S(=O)(=O)c2ccc(F)cc2)CC1	none
O=C(Nc1nc(-c2ccccc2)cs1)c1ccccc1NS(=O)(=O)c1ccc(F)cc1	NPY2 pot ag 46 | NPY-Y2 pot conf inactive | NPY-Y1 counter inactive | NPY-Y1 ag 2 inactive | CNGC inh inactive | NPY-Y2 ag 2 inactive
CCOC(=O)c1nc(Nc2ccc(Nc3ccccc3)cc2)c2ccccc2n1	NPY2 pot ag 33 (no result: NPY-Y2 antag) | NPY-Y2 pot conf 35 | NPY-Y1 counter inactive | NPY-Y1 ag 2 inactive | CNGC inh inactive | NPY-Y2 ag 2 33
CCN(CC)CCCC(C)Nc1c2ccc(Cl)cc2nc2ccc(OC)cc12 (centres undefined)	none (no result: MT stabilizer, NPY-Y2 antag)
